Measurements taken from ChEMBL document CHEMBL1157508, “Mollamides B and C, Cyclic hexapeptides from the indonesian tunicate Didemnum molle” (J Nat Prod, 2008).
In brackets after ≈: the same amount, converted by molar mass. Activity calls are given as the source filed them. The calls are words filed in the database; no cut-off is given here. Numbered stars: 1 amine (or outer) side, 2 acyl side, 3 side chain; on linkers, the order of the positions; unused ones are H or OH. Square brackets hold non-standard residues; d marks the D form. Peptide text beside a SMILES is read from it. * marks the point of attachment. X1 = CC(C)[C@H](N[*:1])C1=N[C@H](C(=O)[*:2])CS1; Allyl(1,1-Me2) = C=CC(C)(C)*

Key:
Leishmania donovani = assay: Antileishmanial activity against Leishmania donovani; assay type: functional, organism-based
Staphylococcus aureus = assay: Antimicrobial activity against methicillin-resistant Staphylococcus aureus; assay type: functional, organism-based
[1] = molecular target: T1, Prostaglandin G/H synthase 2 (Homo sapiens) (UniProt P35354); assay: Inhibition of COX2 in cell based assay
T1 sequence (whole entry): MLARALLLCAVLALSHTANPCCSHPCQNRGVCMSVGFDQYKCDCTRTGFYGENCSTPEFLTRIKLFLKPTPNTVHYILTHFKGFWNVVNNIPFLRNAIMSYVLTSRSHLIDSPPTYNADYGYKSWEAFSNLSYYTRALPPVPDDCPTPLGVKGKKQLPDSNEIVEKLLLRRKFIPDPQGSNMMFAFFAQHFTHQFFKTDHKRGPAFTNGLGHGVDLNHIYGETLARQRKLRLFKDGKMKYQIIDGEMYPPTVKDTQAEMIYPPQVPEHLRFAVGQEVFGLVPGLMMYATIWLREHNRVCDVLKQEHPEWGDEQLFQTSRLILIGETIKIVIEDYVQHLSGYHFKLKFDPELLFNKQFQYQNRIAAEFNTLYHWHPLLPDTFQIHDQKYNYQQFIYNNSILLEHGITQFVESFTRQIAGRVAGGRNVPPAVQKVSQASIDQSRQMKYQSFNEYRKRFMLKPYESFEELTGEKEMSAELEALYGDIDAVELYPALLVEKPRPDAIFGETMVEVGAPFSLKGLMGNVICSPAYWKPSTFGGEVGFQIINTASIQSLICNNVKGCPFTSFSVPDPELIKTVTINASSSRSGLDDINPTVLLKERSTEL

[2] = system: Mycobacterium intracellulare; assay: Antimicrobial activity against Mycobacterium intracellular; assay type: functional, organism-based
Microglia = assay: Antiinflammatory activity against rat neonatal microglia; assay type: functional
Pichia kudriavzevii = assay: Antimicrobial activity against Candida krusei; assay type: functional, organism-based
Cryptococcus neoformans = assay: Antimicrobial activity against Cryptococcus neoformans; assay type: functional, organism-based
Candida albicans = assay: Antimicrobial activity against Candida albicans; assay type: functional, organism-based
[3] = system: Human immunodeficiency virus 1; assay: Antiviral activity against HIV1 infected in human PBMC; assay type: functional, organism-based
Plasmodium falciparum [4] = assay: Antimalarial activity against Plasmodium falciparum W2; assay type: functional, organism-based
Nakaseomyces glabratus = assay: Antimicrobial activity against Candida glabrata; assay type: functional, organism-based
Plasmodium falciparum [5] = assay: Antimalarial activity against Plasmodium falciparum D6; assay type: functional, organism-based
[6] = Cytotoxicity against human H125 cells assessed as zone differential value; assay type: functional
Method in brief: (§1)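 In vitro disk diffusion assay measuring differential cell killing across nine cell types: leukemias (murine L1210, human CCRF-CEM), solid tumors (murine colon 38, human HCT-116, H125, MCF-7, LNCaP), and murine and human normal hematopoietic progenitor cells (CFU-GM). The read-out is the zone differential between solid tumor, leukemia and normal cell colonies.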

[7] = Cytotoxicity against mouse Colon38 cells assessed as zone differential value; assay type: functional; method in brief: as §1
HCT-116 = assay: Cytotoxicity against human HCT116 cells assessed as zone differential value; assay type: functional; method in brief: as §1
L1210 = assay: Cytotoxicity against mouse L1210 cells assessed as zone differential value; assay type: functional; method in brief: as §1

Question: For `C=CC(C)(C)O[C@H](C)[C@@H]1NC(=O)[C@@H]2CCCN2C(=O)[C@H](Cc2ccccc2)NC(=O)[C@H](C(C)C)NC(=O)[C@@H]2CSC(=N2)[C@H](C(C)C)NC1=O` [MOLLAMIDE B] (cyclo(FPT(Allyl(1,1-Me2))[X1]V)), which IC50 (Leishmania donovani) is on record?
Answer: 18 µg/mL (≈ 25.8 µM)

Question: What about the IC90 (Leishmania donovani) of the same compound?
Answer: 35 µg/mL (≈ 50.2 µM)

Question: What about the Activity (Staphylococcus aureus) of the same compound?
Answer: inactive

Question: And the Activity [1]?
Answer: inactive

Question: What about the Activity [2] of the same compound?
Answer: inactive

Question: What about the Activity (Microglia) of the same compound?
Answer: inactive

Question: And the Activity (Pichia kudriavzevii)?
Answer: inactive

Question: And the Activity (Cryptococcus neoformans)?
Answer: inactive

Question: What about the Activity (Candida albicans) of the same compound?
Answer: inactive

Question: And the EC50 [3]?
Answer: 48.7 µM

Question: And the IC50 (Plasmodium falciparum [4])?
Answer: 2.1 µg/mL (≈ 3.01 µM)

Question: What about the Activity (Nakaseomyces glabratus) of the same compound?
Answer: inactive

Question: What about the IC50 (Plasmodium falciparum [5]) of the same compound?
Answer: 2 µg/mL (≈ 2.87 µM)

Question: Which Activity [1] does the source give for `C=CC(C)(C)OC[C@@H]1NC(=O)CNC(=O)[C@@H]2CCCN2C(=O)[C@H]([C@H](C)CC)NC(=O)c2csc(n2)[C@H](CC(C)C)NC1=O` [MOLLAMIDE C] here?
Answer: inactive

Question: And the Activity [6]?
Answer: 100

Question: And the Activity (Microglia)?
Answer: inactive

Question: And the Activity [7]?
Answer: 250

Question: And the Activity (HCT-116)?
Answer: 100

Question: And the Activity (L1210)?
Answer: 100
